Bioassay records as filed in PubChem BioAssay.
The list is not random: actives were taken first. Their share in the collection is about 1.6%.
HNF4A DNA FP – change in binding of human HNF4A to DNA, primary screen, biochemical, fluorescence polarization, FITC-DNA | Hepatocyte nuclear factor 4-alpha (Homo sapiens), P41235 | activity change, % at 10 µM | 0.3% of 360,000 active | 1 h; in the data active means activity change above about 30%, passing the limit was not always enough
PKA-R2B act – activators of PKA-R2B holoenzyme, primary screen, biochemical, fluorescence polarization, Cy5-IP20, human; 0.079% of 340,000 active; AID 504700, 2011; cAMP-dependent protein kinase catalytic subunit beta (Homo sapiens) + cAMP-dependent …; PKA-R2B holoenzyme dissociation; R2B truncated from residue 108, S112A mutant; 0% DMSO only, 100% 113 µM cGMP; activation, % at 11.4 µM;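 active means activation above a cutoff set at the mean over all compounds plus 3 SD, cut at about 18% in these data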;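 further: higher means more holoenzyme dissociation and a rise in polarization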
Rpn11 inh – Rpn11 (PSMD14) deubiquitinase inhibitors, primary screen, biochemical, fluorescence polarization, uHTS; 0.59% of 360,000 active; human 26S proteasome, Ub4-pepOG fluorescence polarization; 20S core pre-blocked with epoxomicin; calls only at 20 µM; 26S proteasome non-ATPase regulatory subunit 14 (Homo sapiens), O00487;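 active means inhibition at 20 µM, scaled to each plate's controls, above about 33%, limit read from the data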
Target sequence (O00487 whole entry, looked up): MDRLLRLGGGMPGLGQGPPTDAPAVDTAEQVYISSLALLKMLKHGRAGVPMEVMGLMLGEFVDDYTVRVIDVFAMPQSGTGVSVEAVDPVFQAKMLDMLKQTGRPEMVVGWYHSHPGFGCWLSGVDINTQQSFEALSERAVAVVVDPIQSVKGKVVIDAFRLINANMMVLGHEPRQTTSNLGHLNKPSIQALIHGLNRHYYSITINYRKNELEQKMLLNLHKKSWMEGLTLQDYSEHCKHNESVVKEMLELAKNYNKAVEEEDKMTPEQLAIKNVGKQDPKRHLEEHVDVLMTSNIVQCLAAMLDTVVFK
CSN deneddyl inh – inhibitors of CSN-mediated cullin deneddylation, primary screen, biochemical, fluorescence polarization, uHTS; Purified CSN, SCF-Nedd8-OG deneddylation; inhibition, % at 12.5 µM; 0.38% of 360,000 active; AID 651999, 2013;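 active means pattern-corrected inhibition above about 35%, with an unprinted fluorescence ratio check between 0.5 and 1.5, limit read from the data, passing the limit was not always enough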;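 further: 0% = enzyme with substrate and 100% = substrate without enzyme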
Target sequence (Q92905 whole entry, looked up, one chain of several): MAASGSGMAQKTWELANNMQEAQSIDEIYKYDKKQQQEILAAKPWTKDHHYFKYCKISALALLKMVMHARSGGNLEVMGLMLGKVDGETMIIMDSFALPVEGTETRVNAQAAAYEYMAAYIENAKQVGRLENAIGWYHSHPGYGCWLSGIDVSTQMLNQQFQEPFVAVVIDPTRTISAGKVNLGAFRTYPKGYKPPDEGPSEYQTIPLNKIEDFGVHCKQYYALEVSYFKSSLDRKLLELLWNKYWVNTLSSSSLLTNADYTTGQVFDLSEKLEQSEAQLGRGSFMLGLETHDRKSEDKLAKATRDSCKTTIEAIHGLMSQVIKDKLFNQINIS
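Test system: purified human Csn5 enzyme expressed in HEK293T cells. Amount: 0.24 nM enzyme. Reagent: SCFSkp2-Nedd8OG substrate at 10 nM final. Schedule: 90 min incubation of compound, enzyme and substrate at room temperature. Detection: fluorescence polarization. Read-out: % inhibition of substrate cleavage by Csn5.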
TPT1 inh – Candida albicans TPT1 enzyme inhibitors, primary screen, biochemical, fluorescence polarization. recombinant caTPT1, FP RNA substrate dephosphorylation. inhibition, % at 5 µM. 0.81% of 300,000 active. AID 1962, 2009;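 active means inhibition above the mean of all tested compounds plus 3 SD, set per screening campaign, cut at about 24% in these data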;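 further: plate controls were DMSO alone for no effect and ferristatin control at 100 nM for full effect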
PKA-R1A act – activators of PKA-R1A holoenzyme, primary screen, biochemical, fluorescence polarization, Cy5-IP20, bovine R1A, mouse PKAc. 0.083% of 340,000 active. PKA-R1A dissociation; scaled: DMSO 0%, 113 µM cGMP 100%. activation, % at 11.4 µM. cAMP-dependent protein kinase type I-alpha regulatory subunit (Bos taurus) + …;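 active means percent activation above the mean of all tested compounds plus 3 SD, cut at about 19% in these data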;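 further: higher means more PKAc released from R1A so a rise in polarization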
caTPT1 confirm – Candida albicans TPT1 inhibitors, confirmation, biochemical, fluorescence polarization, triplicate. shares compounds with TPT1 inh. recombinant caTPT1, RNase T1 coupled. inhibition, % at 5 µM. 74% of 2,400 active. AID 2149, 2009;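 active means inhibition above the primary screen limit, the mean inhibition of all tested compounds plus 3 SD, cut at about 25% in these data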
RNase T1 inh – RNase T1 inhibitors, counter-screen for TPT1 inhibitor project, biochemical, fluorescence polarization | shares compounds with TPT1 inh | RNase T1 cleavage, 1536-well | inhibition, % at 5 µM | 83% of 2,400 active | AID 2153, 2009;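 active means inhibition above the solvent-only control well mean plus 3 SD, limit set per screening run, cut at about 23% in these data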;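 further: plate controls were DMSO wells with enzyme for no effect and wells without RNase T1 for full effect; inhibitors block cleavage so intact labeled substrate keeps polarization high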
Rpn11 confirm – Rpn11 (PSMD14) deubiquitinase inhibitors, confirmation, biochemical, fluorescence polarization, single concentration; inhibition, % at 20 µM; shares compounds with Rpn11 inh; 29% of 1,900 active; purified human 26S proteasome, Ub4-pepOG fluorescence polarization; proteasome pretreated with epoxomicin; AID 602318, 2012
MMP-2 counter-1 – MMP-2 enzyme inhibition, confirmation, counter-screen for RPN11 inhibitor project, biochemical, fluorescence, single concentration. shares compounds with Rpn11 inh. recombinant MMP-2, FRET peptide cleavage fluorescence. inhibition, % at 20 µM. 4% of 1,900 active;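 further: human MMP-2 activated beforehand with APMA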
Thrombin inh – bovine thrombin protease inhibition, confirmation, counter-screen for Rpn11 inhibitor project, biochemical, fluorescence polarization, single concentration; shares compounds with Rpn11 inh; bovine thrombin cleavage of Ub4-pepOG; inhibition, % at 20 µM; 13% of 1,900 active; AID 602333, 2012;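 active means mean inhibition at least 40% at 20 µM, or signal 3 deviations below plate average, so some actives read negative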;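 further: plate controls were thrombin with DMSO for no effect and buffer wells lacking thrombin for full effect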
CSN5 deneddyl – Csn5 deneddylation inhibitors, confirmation, biochemical, fluorescence polarization, single concentration, SCF-Nedd8OG substrate. shares compounds with CSN deneddyl inh. Csn5 deneddylation of SCF-Nedd8OG, 90 min. inhibition, % at 16.6 µM. 62% of 540 active. AID 720654, 2013; in the data active means inhibition above about 50%;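 further: 0% = DMSO with enzyme and 100% = no enzyme wells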
MMP-2 counter-2 – MMP-2 protease inhibition counter-screen, confirmation, counter-screen for CSN deneddylation inhibitor project, biochemical, fluorescence, single concentration | shares compounds with CSN deneddyl inh | recombinant MMP-2, FRET substrate fluorescence, 60 min | inhibition, % at 16.6 µM | 33% of 540 active | AID 720655, 2013;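 active means corrected plate-normalized z-score of 5 or more, or -5 or less, or inhibition of 15% or more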;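 further: plate controls were DMSO wells with enzyme for no effect and buffer wells lacking MMP-2 for full effect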
Thrombin counter – thrombin (bovine) inhibition, counter-screen for CSN hits | shares compounds with CSN deneddyl inh | 49% of 540 active | bovine thrombin cleavage of Ub4-pepOG, fluorescence polarization | inhibition, % at 16.6 µM;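 active means inhibition at or above a set limit, with a fluorescence interference ratio between 0.5 and a set maximum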
HNF4a DNA conf – change in HNF4A binding to DNA, retest, confirmation, biochemical, fluorescence polarization, FITC-DNA | shares compounds with HNF4A DNA FP | 1 h | activity change, % at 12.5 µM | 99% of 210 active; call rule not given here
* marks the source's active call; other numbers are inactive results; i = inactive; . = no result given; + = active, no number. Unless noted, no stated cut-off is given here; in the data, active means inhibition above about 40%; inactive means the rest.

SMILES | HNF4A DNA FP | PKA-R2B act | Rpn11 inh | CSN deneddyl inh | TPT1 inh | PKA-R1A act | caTPT1 confirm | RNase T1 inh | HNF4a DNA conf | others
CCc1cc(=O)oc2c3c(cc(OCC(=O)Nc4cccnc4)c12)OC(C)(C)CC3 | 5 | 3 | i | 1 | 0 | -4 | . | . | .
Cc1cccc(-c2noc(CNC(=O)c3ccoc3C)n2)c1 | 50* | -9 | . | 20 | 34* | 1 | 65* | 74* | 32*
O=c1[nH]c2ccc(Cl)cc2c(-c2ccccc2)c1SC(=S)N1CCCCC1 | -3 | -7 | i | 5 | -3 | -2 | . | . | .
O=C(N/N=C/c1c(O)ccc2ccccc12)c1cccc(C(F)(F)F)c1 | 92* | 6 | . | 69* | 135* | -2 | 149* | 137* | . | CSN5 deneddyl=63*;MMP-2 counter-2=-25*;Thrombin counter=49*
CC1(C(=O)NS(=O)(=O)C2CC2)CCCN(C(=O)c2cccc(OC(F)(F)F)c2)C1 (stereo unspecified) | 4 | . | i | -7 | . | . | . | . | .
CCCN1CNc2c(c(=O)[nH]c(=S)n2-c2ccc(Cl)cc2)C1 | -2 | -2 | i | -5 | 1 | 6 | . | . | .
COc1cc(N2CCCC2)c(OC)cc1/C=C(/C#N)c1ccc(Br)cc1 | 113 | 3 | . | 60* | 104* | 1 | 130* | 147* | . | CSN5 deneddyl=90*;MMP-2 counter-2=-7;Thrombin counter=22*
CC(=O)NN1C(=O)/C(=C\c2ccc(O)cc2)SC1=S | 82* | -3 | . | 96* | 37* | -6 | 41* | 48* | . | CSN5 deneddyl=39;MMP-2 counter-2=-5;Thrombin counter=73*
CCOc1cc(/C=C2\N=C3CCCCCN3C2=O)ccc1O | 49* | 4 | . | 58* | 43* | -8 | 58* | 60* | 71*
COc1ccc(C2(c3ccc(OC)cc3)NC(=O)NC2=O)cc1 | -2 | -3 | i | 2 | 1 | 1 | . | . | .
CCOC(=O)/C(C#N)=C/C=C1\C=Cc2ccccc2N1CC | 94* | 4 | . | 44* | 79* | 1 | 83* | 93* | 101* | CSN5 deneddyl=99*;MMP-2 counter-2=-1;Thrombin counter=55*
CC(=O)n1cc([C@H]2C=C(C(=O)N3CCOCC3)O[C@@H](OCCCCO)C2)c2ccccc21 | 5 | -7 | i | -2 | -2 | 0 | . | . | .
N#C/C(=C\c1ccc(-c2ccccc2C(=O)O)o1)c1nc2ccccc2[nH]1 | 44* | 11 | . | 24 | 95* | -3 | 117* | 121* | 91*
CC(=O)Nc1ccc(S(=O)(=O)Nc2nc3ccccc3nc2Nc2ccc(C(=O)O)c(O)c2)cc1 | -30 | -8 | i | 52 | . | -5 | . | . | .
COc1ccc(O)c(C(=O)c2coc(=N)c(C(=O)Nc3ccc(SC(F)F)cc3)c2)c1 | 44* | -2 | . | 56* | 63* | -2 | 75* | 78* | 65*
CS/C(=C(/C#N)S(=O)(=O)c1ccc(Cl)cc1)N1CCOCC1 | 8 | . | i | 3 | 3 | . | . | . | .
N#CCc1nc2ccc(S(=O)(=O)N3CCOCC3)cc2s1 | 52* | -3 | . | 49* | 85* | -10 | 62* | 76* | 54*
O=[N+]([O-])c1ccc2nc(N3CCCC3)sc2c1 | 2 | 3 | i | 1 | 1 | 1 | . | . | .
Cc1nn(C)cc1CN1CCC(n2nccc2NC(=O)CCCc2ccccc2)CC1 | -2 | 11 | i | -1 | 1 | 4 | . | . | .
CSc1nsc(/C=C/Nc2ccc(C(=O)O)cc2)c1C#N | 49* | 0 | + | 29 | 31* | 4 | 43* | 53* | 45* | Rpn11 confirm=53*;MMP-2 counter-1=-7;Thrombin inh=42*
O=C(NC1CCSc2ccccc21)c1ccc(Cl)c(S(=O)(=O)N2CCOCC2)c1 (stereo unspecified) | -5 | -14 | i | 1 | -6 | -5 | . | . | .
CCOC(=O)/C(C#N)=C/N=c1ccc(C)cn1C | 2 | 2 | i | 0 | -1 | -1 | . | . | .
